Results as given in ChEMBL document CHEMBL1799981, “Synthesis and evaluation of nitric oxide-releasing derivatives of 3-n-butylphthalide as anti-platelet agents” (Bioorg Med Chem Lett, 2011).
Each block holds one molecule with its values, some of them ahead of it.

How the values were obtained:
[1] = Induction of NO release from the compound in phosphate buffer at pH 7.4 at 0.1 mM incubated for 15 to 300 mins measured every 15 mins for 120 mins and every 30 mins for remaining time by Griess assay; type: physicochemical; details: pH 7.4, 100 µM
Method in brief: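 Compound at 0.1 mM in PBS pH 7.4 containing 2% DMSO and 5.0 mM L-cysteine, incubated at 37 °C for 15–300 min. Sampled every 15 min up to 120 min, then every 30 min. Samples (2 mL) mixed with Griess reagent, 37 °C 10 min, absorbance at 540 nm. NO quantified against nitrite standards; means per time point.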

[2] = Antiplatelet activity in rabbit platelet rich plasma assessed as inhibition of ADP-induced aggregation at 1 mM treated for 5 mins before ADP challenge by turbidimetry; type: functional; details: Oryctolagus cuniculus
Method in brief: (§1)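 Rabbit PRP (low-speed spin 500 rpm 10 min; PPP from 3000 rpm 10 min as reference) pre-treated in duplicate with vehicle, reference drug or compound for 5 min, then ADP 10 µM final at 37 °C for 5 min. Aggregation followed by optical density (Born turbidimetry). % inhibition versus vehicle-treated ADP-exposed controls; IC50 by nonlinear regression, top concentration 1.0 mM. Mean ± S.D., n = 4.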

[3] = Antiplatelet activity in rabbit platelet rich plasma assessed as inhibition of ADP-induced aggregation at 1 mM treated for 5 mins before ADP challenge by turbidimetry in presence of endogenous NO scavenger hemoglobin; type: functional; details: Oryctolagus cuniculus
Method in brief: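 Rabbit PRP exposed to compound at 1.0 mM for 5 min at 37 °C together with hemoglobin 20 µM (NO scavenger), then challenged with ADP 10 µM. Aggregation monitored turbidimetrically. Inhibition relative to vehicle-treated ADP-exposed controls. Mean ± SD from several independent experiments; Student's t test.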

[4] = Antiplatelet activity in rabbit platelet rich plasma assessed as inhibition of ADP-induced aggregation treated for 5 mins before ADP challenge by turbidimetry; type: functional; details: Oryctolagus cuniculus; method in brief: as §1
[5] = Aqueous solubility of the compound; type: physicochemical; details: buffer

Activity [1]: 0.043 µg/mL
SMILES: CCCCC(OC(=O)CN1CCOCC1)c1ccccc1C(=O)Oc1ccc(/C=C/C(=O)NCCO[N+](=O)[O-])cc1.Cl (centres undefined)

IC50 [4]: 54.4 µM
Activity [1]: 0.057 µg/mL
solubility [5]: soluble
SMILES: CCCCC(OC(=O)CN(CC)CC)c1ccccc1C(=O)Oc1ccc(/C=C/C(=O)NCCO[N+](=O)[O-])cc1OC.Cl (centres undefined)
inhibition at 1000 µM [2]: 83%
inhibition at 1000 µM [3]: 54.4%

IC50 [4]: 39.4 µM
Activity [1]: 0.06 µg/mL
SMILES: CCCCC(OC(=O)CN1CCCCC1)c1ccccc1C(=O)Oc1ccc(/C=C/C(=O)NCCO[N+](=O)[O-])cc1OC.Cl (centres undefined)
inhibition at 1000 µM [2]: 83%

solubility [5]: soluble
SMILES: CCCCC(OC(=O)CN1CCCCC1)c1ccccc1C(=O)Oc1ccc(/C=C/C(=O)NCCO[N+](=O)[O-])cc1.Cl (centres undefined)
inhibition at 1000 µM [2]: 82.4%

Activity [1]: 0.027 µg/mL
SMILES: CCCCC(OC(C)=O)c1ccccc1C(=O)Oc1ccc(/C=C/C(=O)NCC(C)O[N+](=O)[O-])cc1OC (centres undefined)

Continued, molecule first:

SMILES: CCCCC(OC(=O)CN(CC)CC)c1ccccc1C(=O)Oc1ccc(/C=C/C(=O)NCCCO[N+](=O)[O-])cc1.Cl (centres undefined)
inhibition at 1000 µM [2]: 82.1%
solubility [5]: soluble

SMILES: CCCCC(OC(=O)CN(CC)CC)c1ccccc1C(=O)O (centres undefined)
inhibition at 1000 µM [2]: 67.2%

SMILES: COc1cc(/C=C/C(=O)NCCO[N+](=O)[O-])ccc1O
inhibition at 1000 µM [2]: 51.3%

SMILES: CCCCC(OC(C)=O)c1ccccc1C(=O)Oc1ccc(/C=C/C(=O)NCCO[N+](=O)[O-])cc1 (centres undefined)
Activity [1]: 0.022 µg/mL

SMILES: CCCCC1OC(=O)c2ccccc21 (racemic) [RAC-3-N-BUTYLPHTHALIDE]
inhibition at 1000 µM [2]: 67.8%

SMILES: CC(=O)Oc1ccccc1C(=O)O [ASPIRIN]
inhibition at 1000 µM [2]: 68.5%
